Molecules are shown by their SMILES.

The target in assay [1] is Protein farnesyltransferase (Homo sapiens, UniProt P49354+P49356). Nature of the assay: Inhibition of human farnesyltransferase assessed as incorporation of [3H]FPP into H-Ras-CVLS. It is filed as protein-complex assay. The essentials:
(§1)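 In vitro radiometric assay measuring transfer of [3H]FPP (FTase) or [3H]GGPP (GGTase-I) onto recombinant H-Ras-CVLS or H-Ras-CVLL, respectively.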

Assay [2] has as its target Geranylgeranyl transferase type I (Homo sapiens, UniProt P49354+P53609). Nature of the assay: Inhibition of human geranylgeranyltransferase-1 assessed as incorporation of [3H]GGPP into H-Ras-CVLL. The format is protein-complex assay. The essentials:
as §1

For assay [3], the species on record is Homo sapiens. Nature of the assay: Selectivity ratio of IC50 for human geranylgeranyltransferase-1 to IC50 for human farnesyltransferase.
The target of assay [4] is Protein farnesyltransferase (Mus musculus, UniProt Q61239+Q8K2I1). Description: Inhibition of H-Ras farnesylation expressed in mouse NIH3T3 cells. The format is functional, cell-based. The essentials: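 Oncogenic H-Ras-transformed NIH3T3 cells were treated with a range of inhibitor concentrations. Detection used peroxidase-conjugated secondary antibodies and enhanced chemiluminescence. IC50 is the mean of three independent assays ± SD unless stated otherwise.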

Assay [5] has as its target Geranylgeranyl transferase type 1 (Mus musculus, UniProt Q61239+Q8BUY9). Description: Inhibition of Rap1A geranylgeranylation expressed in mouse NIH3T3 cells. The format is functional, cell-based. The essentials: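 Oncogenic H-Ras-transformed NIH3T3 cells were treated with a range of inhibitor concentrations. […] Detection used peroxidase-conjugated secondary antibodies and enhanced chemiluminescence. IC50 is the mean of three independent assays ± SD unless stated otherwise.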

As to `Cn1cnc(S(=O)(=O)N(CCN(Cc2cncn2C)c2c(F)cc(C#N)cc2F)CC2CCN(c3ncccn3)CC2)c1`, the IC50 (in general, the midpoint of a concentration-inhibition curve) is 290 nM in assay [1] and greater than 10000 nM in assay [2]. Moreover, the Selectivity ratio in assay [3] was greater than 34.
As to `Cn1cnc(S(=O)(=O)N(Cc2ccccc2)[C@H]2CCC[C@@H]2N(Cc2cncn2C)c2ccc(C#N)cc2)c1` (racemic), the results for the IC50 in assay [1] and in assay [2] were 450 nM and 9150 nM, respectively. Further, the Selectivity ratio in assay [3] came to 20.
Turning to `Cn1cnc(S(=O)(=O)N(CCN(Cc2cncn2C)c2ccc(C#N)cc2F)CC2CCN(c3ncccn3)CC2)c1`, the IC50 in assay [1] was 64 nM; in assay [2], greater than 10000 nM. For the same molecule, the Selectivity ratio in assay [3] is greater than 156.
As to `Cc1cccc(CN(CCN(Cc2cncn2C)c2ccc(C#N)cc2)S(=O)(=O)c2cn(C)cn2)c1`, the IC50 in assay [1] is 54 nM; in assay [4] it was 300 nM; in assay [5], greater than 10000 nM; in assay [2], 630 nM. The Selectivity ratio in assay [3] worked out at 12.
For `Cn1cnc(S(=O)(=O)N(CCN(Cc2cncn2C)c2ccc(C#N)cc2)Cc2ccc(C#N)cc2)c1`, the IC50 in assay [1] was 370 nM; in assay [4], greater than 10000 nM; in assay [5], greater than 10000 nM; in assay [2], 6500 nM. Besides, the Selectivity ratio in assay [3] came out at 18.
With `Cn1cnc(S(=O)(=O)N(CCN(Cc2cnc[nH]2)c2ccc(Br)cc2)Cc2ccccc2)c1`, the IC50 in assay [4] is 5700 nM; in assay [5] it was greater than 10000 nM.
For the molecule `Cn1cnc(S(=O)(=O)N(CCN(Cc2cncn2C)c2ccc(C#N)cc2)CC2CC2)c1`, the IC50 in assay [1] is 590 nM; in assay [4], greater than 10000 nM; in assay [5], greater than 10000 nM; in assay [2], greater than 10000 nM. In addition, the Selectivity ratio in assay [3] was greater than 17.
For `C=C(C)CN(CCN(Cc1cncn1C)c1ccc(C#N)cc1)S(=O)(=O)c1cn(C)cn1`, the IC50 is 114 nM in assay [1], greater than 10000 nM in assay [4], greater than 10000 nM in assay [5] and 600 nM in assay [2]. Also, the Selectivity ratio in assay [3] turned out to be 5.3.
For `Cn1cnc(S(=O)(=O)N(CCN(Cc2cncn2C)c2ccc(-c3ccccc3)cc2)Cc2ccccc2)c1`, the IC50 stood at 6850 nM in assay [1] and 5000 nM in assay [2]. In assay [3], the Selectivity ratio turned out to be 0.7.
Regarding `Cn1cnc(S(=O)(=O)N(CCN(Cc2cncn2C)c2ccc(C(N)=O)cc2)Cc2ccccc2)c1`, the IC50 was 5300 nM in assay [1] and greater than 10000 nM in assay [2]. Besides, the Selectivity ratio in assay [3] is greater than 2.
Take `Cn1cnc(S(=O)(=O)N(CCN(Cc2cncn2C)c2ccc(C#N)cc2)Cc2ccc(-n3cccc3)cc2)c1`: the IC50 in assay [1] is 390 nM; in assay [4], 4000 nM; in assay [5], greater than 10000 nM; in assay [2], 5800 nM. Moreover, the Selectivity ratio in assay [3] came to 15.
Regarding `Cn1cncc1CN(CCN(Cc1ccccc1)S(=O)(=O)c1cccc2cccnc12)c1ccc(C#N)cc1`, the IC50 was 30 nM in assay [1], 600 nM in assay [4], greater than 10000 nM in assay [5] and 10000 nM in assay [2]. Moreover, in assay [3], the Selectivity ratio stood at 333.
In the case of `CN(C)c1cccc2c(S(=O)(=O)N(CCN(Cc3cncn3C)c3ccc(C#N)cc3)Cc3ccccc3)cccc12`, the figures for the IC50 in assay [1], in assay [5] and in assay [2] were 160 nM, greater than 10000 nM and 10000 nM, respectively.
In the case of `Cn1cnc(S(=O)(=O)N(CCN(Cc2cncn2C)c2ccc(C#N)cc2)Cc2ccsc2)c1`, the IC50 in assay [1] was 67 nM; in assay [4], 400 nM; in assay [5], greater than 10000 nM; in assay [2], 940 nM. Also, in assay [3], the Selectivity ratio is 14.
Take `C#CCN(CCN(Cc1cncn1C)c1ccc(C#N)cc1)S(=O)(=O)c1cn(C)cn1`: the IC50 in assay [1] was 720 nM; in assay [5], greater than 10000 nM; in assay [2] it was greater than 10000 nM. For the same molecule, the Selectivity ratio in assay [3] is greater than 14.
For `Cn1cnc(S(=O)(=O)N(CCN(Cc2cncn2C)c2c(F)c(F)c(C#N)c(F)c2F)CC2CCN(c3ncccn3)CC2)c1`, the IC50 turned out to be 490 nM in assay [1] and 8750 nM in assay [2]. For the same molecule, in assay [3], the Selectivity ratio turned out to be 18.
In the case of `Cn1cnc(S(=O)(=O)N(CCN(Cc2cncn2C)c2ccc(C#N)cc2)Cc2ccccc2)c1`, the IC50 was 1900 nM in assay [4], greater than 10000 nM in assay [5] and 2700 nM in assay [2].
As to `Cn1cncc1CN(CCN(Cc1ccccc1)S(=O)(=O)c1cccs1)c1ccc(C#N)cc1`, the IC50 in assay [1] was 50 nM; in assay [4], 500 nM; in assay [5], greater than 10000 nM; in assay [2] it was 10000 nM. Further, in assay [3], the Selectivity ratio is 200.
On to `Cn1cnc(S(=O)(=O)N(Cc2ccccc2)[C@H]2CC[C@@H](N(Cc3cncn3C)c3ccc(C#N)cc3)C2)c1` (racemic), for which the half-maximal inhibitory concentration (IC50) in assay [1] was 650 nM; in assay [2] it was greater than 10000 nM. Moreover, the Selectivity ratio in assay [3] was greater than 15.
Consider `Cn1cnc(S(=O)(=O)N(CCN(Cc2cncn2C)c2ccc(C#N)cc2)Cc2ccncc2)c1`, for which the IC50 in assay [1] is 72 nM; in assay [4], greater than 10000 nM; in assay [5], greater than 10000 nM; in assay [2] it was greater than 10000 nM.
As to `Cc1c(CN(CCN(Cc2cncn2C)c2ccc(C#N)cc2)S(=O)(=O)c2cn(C)cn2)cnn1C`, the IC50 was 5300 nM in assay [1] and greater than 10000 nM in assay [2].
Turning to `Cn1cnc(S(=O)(=O)N(CCN(Cc2cncn2C)c2ccc(C#N)cc2)CC2CCN(C(=O)OC(C)(C)C)CC2)c1`, the results for the IC50 in assay [4], in assay [5] and in assay [2] were greater than 2000 nM, greater than 2000 nM and greater than 10000 nM, respectively. In assay [3], the Selectivity ratio is greater than 2.7.
Take `Cn1cnc(S(=O)(=O)N(CCN(Cc2c[nH]cn2)c2ccccc2)Cc2ccccc2)c1`: in assay [3], the Selectivity ratio amounted to 1.6.
In the case of `Cn1cnc(S(=O)(=O)N(CCN(Cc2c[nH]cn2)c2ccc(Br)cc2)Cc2ccccc2)c1`, the Selectivity ratio in assay [3] is 6.
Take `Cn1cnc(S(=O)(=O)N(CCN(Cc2cncn2C)c2ccc(Br)cc2)Cc2ccccc2)c1`: the values for the IC50 in assay [4] and in assay [5] were 1600 nM and greater than 10000 nM, respectively. The Selectivity ratio in assay [3] came to 6.7.
With `Cn1cnc(S(=O)(=O)N(CCN(Cc2cncn2C)c2ccc(C#N)cn2)CC2CCN(c3ncccn3)CC2)c1`, the IC50 in assay [1] is 110 nM; in assay [2], greater than 10000 nM. Moreover, the Selectivity ratio in assay [3] is greater than 91.
`Cc1ccc(CN(CCN(Cc2cncn2C)c2ccc(C#N)cc2)S(=O)(=O)c2cn(C)cn2)cc1`: the IC50 in assay [1] was 370 nM; in assay [4] it was 2000 nM; in assay [5], greater than 10000 nM; in assay [2] it was 580 nM.
On to `Cn1cnc(S(=O)(=O)N(CCN(Cc2cncn2C)c2ccc(C#N)cc2Cl)CC2CCN(c3ncccn3)CC2)c1`, for which the IC50 in assay [1] is 550 nM; in assay [2], greater than 10000 nM.
The like results for `Cn1cnc(S(=O)(=O)N(CCN(Cc2cncn2C)c2ccc(C(=O)O)cc2)Cc2ccccc2)c1` were, in that order, greater than 10000 nM and greater than 10000 nM.
Consider `Cn1cnc(S(=O)(=O)N(CCCN(Cc2cncn2C)c2ccc(C#N)cc2)Cc2ccccc2)c1`, for which the IC50 in assay [1] came to 420 nM; in assay [2], 4600 nM. Also, the Selectivity ratio in assay [3] is 11.
On to `Cn1cnc(S(=O)(=O)N(CCN(Cc2cncn2C)c2ccc(C(=O)OC(C)(C)C)cc2)Cc2ccccc2)c1`, for which the IC50 in assay [1] turned out to be 5400 nM; in assay [2], 4900 nM. For the same molecule, in assay [3], the Selectivity ratio stood at 0.9.
Take `Cn1cnc(S(=O)(=O)N(CCN(Cc2cncn2C)c2ccc(C#N)cc2)Cc2cccc(C#N)c2)c1`: the values for the IC50 in assay [1], in assay [4] and in assay [5] were 78 nM, 5000 nM and greater than 10000 nM, respectively.
With `Cn1cnc(S(=O)(=O)N(CCN(Cc2cnc[nH]2)c2ccccc2)Cc2ccccc2)c1`, the IC50 in assay [4], in assay [5] and in assay [2] was greater than 10000 nM in each case.
Turning to `Cn1cnc(S(=O)(=O)N(CCN(Cc2cncn2C)c2ncc(C#N)cn2)CC2CCN(c3ncccn3)CC2)c1`, the IC50 is 620 nM in assay [1] and greater than 10000 nM in assay [2]. Besides, the Selectivity ratio in assay [3] is greater than 16.
With `Cn1cncc1CN(CCN(CC1CCCCC1)S(=O)(=O)c1ccccn1)c1ccc(C#N)cc1F`, the IC50 was 88.7 nM in assay [4] and 2700 nM in assay [5]. The Selectivity ratio in assay [3] is 2.1.
For `Cn1cnc(S(=O)(=O)N(CCN(Cc2cncn2C)c2ccc(C#N)c(F)c2)CC2CCN(c3ncccn3)CC2)c1`, the IC50 in assay [1] is 230 nM; in assay [2] it was 9400 nM. In addition, in assay [3], the Selectivity ratio is 41.
For `Cn1cncc1CN(CCN(Cc1ccccc1)S(=O)(=O)C1CC1)c1ccc(C#N)cc1`, in assay [3], the Selectivity ratio was determined as 65.
As for `CCCS(=O)(=O)N(CCN(Cc1cncn1C)c1ccc(C#N)cc1)Cc1ccccc1`, the IC50 in assay [4] is 70 nM; in assay [5], greater than 10000 nM. Besides, the Selectivity ratio in assay [3] was 85.
Regarding `Cn1cnc(S(=O)(=O)N(Cc2ccccc2)[C@@H]2CCC[C@@H]2N(Cc2cncn2C)c2ccc(C#N)cc2)c1` (racemic), the IC50 in assay [1] is 1000 nM; in assay [2], greater than 10000 nM. Further, the Selectivity ratio in assay [3] was greater than 10.
Regarding `Cn1cnc(S(=O)(=O)N(Cc2ccccc2)[C@@H]2CC[C@@H](N(Cc3cncn3C)c3ccc(C#N)cc3)C2)c1` (racemic), the figures for the IC50 in assay [1] and in assay [2] were 380 nM and 7050 nM, respectively. In addition, the Selectivity ratio in assay [3] came to 19.
In the case of `Cn1cncc1CN(CCN(Cc1ccccc1)S(=O)(=O)c1ccccn1)c1ccc(C#N)cc1`, the IC50 in assay [1] is 25 nM; in assay [4] it was 90 nM; in assay [5] it was greater than 10000 nM; in assay [2] it was 820 nM.
As for `Cn1cnc(S(=O)(=O)N(CCN(Cc2cncn2C)c2ccc(C#N)nc2)CC2CCN(c3ncccn3)CC2)c1`, the IC50 in assay [1] was 520 nM; in assay [2], greater than 10000 nM.

Source of the values: ChEMBL document CHEMBL1255187, “Structure-based design and synthesis of potent, ethylenediamine-based, mammalian farnesyltransferase inhibitors as anticancer agents” (J Med Chem, 2010).
